From ChEMBL document CHEMBL5653613 (Mol Cancer Ther, 2013)
pIC50: −log10 of the molar value. Activity calls are given as the source filed them. The calls are words filed in the database; no cut-off is given here.

What was measured:
[1] = test system: T47D; experiment: Induction of polyploidy in human T47D cells assessed as cells with 4N chromosome contents at 5 uM incubated for 48 hrs by PI staining based flow cytometry (reference value: 35); type: functional
[2] = test system: T47D; experiment: Induction of cell cycle arrest at cytokinesis in human T47D cells at 5 umol/L preincubated for 24 hrs followed by extensive compound washout and subsequent culturing in compound-free media measured upto 120 mins by immunofluorescence staining based analysis; type: functional; conditions: dose 5.0 µmol/L
In short: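 T-47D cells were treated at 37°C with 5 µmol/L for 24 h, washed extensively, then cultured in DMEM with 10% FBS for 30, 60 and 120 min. α- and γ-tubulin were detected by immunofluorescence with DAPI, imaged at 400×. The control was a 24 h preincubation with 5 µmol/L RO-3306. One of 2 experiments.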

[3] = test system: T47D; experiment: Disruption of microtubule dynamics in human T47D cells assessed as formation of multipolar spindles at 5 umol/L incubated upto 72 hrs by immunofluorescence staining based analysis; type: functional, cell-based; conditions: dose 5.0 µmol/L
In short: (§1)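 T-47D cells (1 × 10^6/dish) in RPMI-1640 with 5% FBS were treated with or without 5 µmol/L for 24, 48 and 72 h. Cells were fixed in cold acetone and stained with mouse anti-α-tubulin or anti-γ-tubulin, then an FITC anti-mouse IgG secondary, plus DAPI. Fluorescence microscopy, 200× magnification.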

[4] = test system: T47D; experiment: Inhibition of cell growth of human T47D cells at 5 uM; type: functional, cell-based; conditions: time <= 48.0 hrs, TDE = time-dependent effect
[5] = test system: ZR-75-1; experiment: Induction of polyploidy in human ZR-75-1 cells assessed as cells with 4N chromosome contents at 5 uM incubated for 24 hrs by PI staining based flow cytometry (reference value: 35); type: functional
[6] = test system: MCF7; experiment: Induction of apoptosis in human MCF7 cells assessed as rate of apoptotic cell death at 5 umol/L by annexin V/PI staining based flow cytometry relative to control; type: functional; conditions: dose 5 µmol/L; at 5 µM
[7] = test system: T-47D (Homo sapiens); experiment: Disruption of microtubule dynamics in human T-47D cells at 5 umol/L incubated upto 72 hrs by immunofluorescence staining based analysis; conditions: dose 5.0 µmol/L
[8] = test system: T47D; experiment: Induction of polyploidy in human T47D cells at 5 umol/L incubated for 72 hrs by microscopic analysis relative to control; type: functional; conditions: dose 5 µmol/L, at 5 µM
In short: (§2)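 Cells stained with Hema-3 and photographed under a light microscope with CCD camera. Polyploid cells scored as percent of the population.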

[9] = test system: ZR-75-1; experiment: Induction of polyploidy in human ZR-75-1 cells at 5 uM incubated for 72 hrs by microscopic analysis; type: functional, cell-based; in short: as §2
[10] = test system: MCF7; experiment: Induction of polyploidy in human MCF7 cells assessed as cells with 8N chromosome contents at 5 uM incubated for 72 hrs by PI staining based flow cytometry (reference value: 0); type: functional
[11] = test system: T47D; experiment: Induction of apoptosis in human T47D cells assessed as late cells at 5 umol/L incubated for 3 days by Annexin V/PI staining based flow cytometry (reference value: 2.9 %); type: functional; conditions: dose 5 µmol/L; time 3 day; at 5 µM
[12] = test system: T47D; experiment: Induction of polyploidy in human T47D cells assessed as cells with 8N chromosome contents at 5 uM incubated for 72 hrs by PI staining based flow cytometry (reference value: 0); type: functional
[13] = (§3) Effect on doxorubicin resistance in human T47D cells with compound-induced polyploidy assessed as change in doxorubicin-induced cytotoxicity by measuring increase in doxorubicin IC50 at 5 umol/L preincubated for 72 hrs followed by compound washout and subsequent doxorubicin treatment for 72 hrs by MTS assay; type: functional, cell-based
[14] = as §3, with “cisplatin” for “doxorubicin”, “ZR-75-1” for “T47D”, “cisplatin-induced” for “doxorubicin-induced”; type: functional, cell-based
[15] = test system: T47D; experiment: Induction of polyploidy in human T47D cells assessed as cells with 4N chromosome contents at 5 uM incubated for 72 hrs by PI staining based flow cytometry (reference value: 35); type: functional
[16] = test system: MCF7; experiment: Induction of polyploidy in human MCF7 cells assessed as cells with 2N chromosome contents at 5 uM incubated for 24 hrs by PI staining based flow cytometry (reference value: 52); type: functional
[17] = test system: ZR-75-1; experiment: Induction of polyploidy in human ZR-75-1 cells at 1 umol/L incubated for 72 hrs by microscopic analysis relative to control; type: functional; conditions: dose 1 µmol/L, at 1 µM; in short: as §2
[18] = Effect on bleomycin resistance in human T47D cells with compound-induced polyploidy assessed as change in bleomycin-induced cytotoxicity by measuring increase in bleomycin IC50 at 5 umol/L preincubated for 72 hrs followed by compound washout and subsequent bleomycin treatment for 72 hrs by MTS assay; type: functional, cell-based
[19] = test system: T47D; experiment: Induction of polyploidy in human T47D cells assessed as cells with 8N chromosome contents at 5 uM incubated for 48 hrs by PI staining based flow cytometry (reference value: 0); type: functional
[20] = Effect on cisplatin resistance in human T47D cells with compound-induced polyploidy assessed as change in cisplatin-induced cytotoxicity by measuring increase in cisplatin IC50 at 5 umol/L preincubated for 72 hrs followed by compound washout and subsequent cisplatin treatment for 72 hrs by MTS assay; type: functional, cell-based
[21] = test system: ZR-75-1; experiment: Induction of polyploidy in human ZR-75-1 cells assessed as cells with 2N chromosome contents at 5 uM incubated for 24 hrs by PI staining based flow cytometry (reference value: 48); type: functional
[22] = test system: T47D; experiment: Disruption of microtubule dynamics in human T47D cells assessed as absence of functional bipolar spindle assembly at 5 umol/L incubated for 24 hrs by immunofluorescence staining based analysis; type: cell-based; conditions: dose 5.0 µmol/L; in short: as §1
[23] = test system: T47D; experiment: Induction of apoptosis in human T47D cells assessed as rate of apoptotic cell death at 5 umol/L by annexin V/PI staining based flow cytometry relative to control; type: functional; conditions: dose 5 µmol/L; at 5 µM
[24] = test system: T47D; experiment: Induction of cell death of human T47D cells with RON-/- at 5 umol/L incubated for 72 hrs followed by media replacement without compound measured upto 10 days by microscopic analysis; type: functional, cell-based; conditions: dose 5.0 µmol/L
[25] = as §3, with “paclitaxel” for “doxorubicin”, “ZR-75-1” for “T47D”, “paclitaxel-induced” for “doxorubicin-induced”; type: functional, cell-based
[26] = Cmax in athymic mouse xenografted with human GTL-16 cells upto 50 mg/kg, po qd for 14 days consecutively; type: ADME, organism-based; conditions: in vivo, time 14 day
[27] = test system: T47D; experiment: Induction of polyploidy in human T47D cells assessed as cells with 16N chromosome contents at 5 uM incubated for 48 hrs by PI staining based flow cytometry (reference value: 0); type: functional
[28] = test system: MCF7; experiment: Induction of polyploidy in human MCF7 cells at 5 to 10 umol/L incubated for 72 hrs by microscopic analysis relative to control; type: functional; conditions: dose 5-10 µmol/L, at 5 to 10 µM; in short: as §2
[29] = test system: ZR-75-1; experiment: Induction of polyploidy in human ZR-75-1 cells with RON-/- by microscopic analysis; type: functional, cell-based
In short: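 Cells (2 106 per 60-mm dish) transiently transfected for 48 hours with 1 nmol/L scrambled or RON-specific siRNA, with knockdown confirmed by anti-RON Western blot. […] Polyploidy monitored and photographed by microscopy, with untransfected and scrambled-siRNA cells as comparators.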

[30] = test system: T47D; experiment: Induction of apoptosis in human T47D cells assessed as viable cells at 5 umol/L incubated for 3 days by Annexin V/PI staining based flow cytometry (reference value: 95.7 %); type: functional; conditions: 72 h, dose 5 µmol/L, time 3 day, read-out: Activity
[31] = test system: ZR-75-1; experiment: Induction of polyploidy in human ZR-75-1 cells assessed as cells with 8N chromosome contents at 5 uM incubated for 24 hrs by PI staining based flow cytometry (reference value: 0); type: functional

CCOc1ccn(-c2ccc(F)cc2)c(=O)c1C(=O)Nc1ccc(Oc2ccnc(N)c2Cl)c(F)c1 [BMS-777607]
Activity [1]: 22
Activity [2]: Active
Activity [3]: Active
inhibition [4]: Tde
Activity [5]: 45.5
Activity [6]: 2.2%
Activity [7]: Active
Activity [8]: 78%
Activity [9]: Active
Activity [10]: 29
Activity [11]: 8.1%
Activity [12]: 21
pIC50 [13]: 5.85
pIC50 [14]: 8.47
Activity [15]: 20
Activity [16]: 15.5
Activity [17]: 11%
pIC50 [18]: 5.56
Activity [19]: 23
pIC50 [20]: 8.04
Activity [21]: 15.5
Activity [22]: Active
Activity [23]: 10.3%
Activity [24]: inactive
pIC50 [25]: 7.68
Cmax [26]: 43.7 µM
Activity [27]: 18.5
Activity [28]: 36%
Activity [29]: Active
viability at 5 µM [30]: 87.3%
Activity [31]: 14
